Structures are written as SMILES. Changes are numbered by the printed parent chain. Calls of active or inactive are those of the source. The rule behind the calls is not given here.

Test [1] deals with T1, Penicillin-binding protein 2X (Streptococcus pneumoniae R6) (UniProt P59676).
T1 sequence (whole entry): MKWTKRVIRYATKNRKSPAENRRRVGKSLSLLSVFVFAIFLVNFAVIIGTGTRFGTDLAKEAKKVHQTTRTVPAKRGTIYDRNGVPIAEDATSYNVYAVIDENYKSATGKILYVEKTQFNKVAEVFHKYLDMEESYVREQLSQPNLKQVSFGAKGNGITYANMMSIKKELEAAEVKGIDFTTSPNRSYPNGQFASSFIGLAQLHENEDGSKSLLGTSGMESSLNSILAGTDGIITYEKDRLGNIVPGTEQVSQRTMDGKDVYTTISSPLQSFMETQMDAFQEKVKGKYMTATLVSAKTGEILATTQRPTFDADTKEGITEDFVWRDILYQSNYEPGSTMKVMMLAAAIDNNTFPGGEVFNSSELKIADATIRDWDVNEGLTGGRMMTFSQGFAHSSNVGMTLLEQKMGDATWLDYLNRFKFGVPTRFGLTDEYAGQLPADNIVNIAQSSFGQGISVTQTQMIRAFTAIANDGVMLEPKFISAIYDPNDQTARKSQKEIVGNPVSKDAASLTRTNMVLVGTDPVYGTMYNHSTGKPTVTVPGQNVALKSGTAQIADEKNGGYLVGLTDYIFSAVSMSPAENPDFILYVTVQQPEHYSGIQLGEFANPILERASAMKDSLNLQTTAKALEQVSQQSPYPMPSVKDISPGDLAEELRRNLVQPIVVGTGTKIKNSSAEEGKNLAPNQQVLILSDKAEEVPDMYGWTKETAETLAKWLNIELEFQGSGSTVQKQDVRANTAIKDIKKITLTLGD
The test is described as follows: Inhibition of penicillin-sensitive Streptococcus pneumoniae R6 PBP2X preincubated for 1 hr before addition of substrate (R)-[2-(benzoylamino)propionylsulfanyl]acetic acid. The method, boiled down:
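Compounds taken from 100 mM DMF stocks (1% DMF final) and preincubated with 0.09 μM R6-PBP2x in 10 mM sodium phosphate pH 7.0 with 0.01 mg/mL BSA, 60 min, 25 °C. Spontaneous hydrolysis without enzyme measured. Triplicates. IC50 fitted from residual activity versus decreasing inhibitor concentration, with 0.01% Triton X-100.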

The target of test [2] is T2, Penicillin-binding protein 2x (Streptococcus pneumoniae serotype 4 (strain ATCC BAA-334 / TIGR4)) (UniProt P14677).
T2 sequence (whole entry): T1 sequence (whole entry) with M385T
The test is described as follows: Inhibition of penicillin-resistant Streptococcus pneumoniae 5204 PBP2X preincubated for 4 hrs before addition of substrate (R)-[2-(benzoylamino)propionylsulfanyl]acetic acid. In outline: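 0.6 μM 5204-PBP2x preincubated 4 h at 25 °C with inhibitor in 10 mM sodium phosphate pH 7.0, 70 mM D-alanine, 0.01 mg/mL BSA, 1% DMF, 0.01% Triton X-100. Assays were run in triplicate, and IC50 was fitted from residual activity versus decreasing inhibitor concentrations.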

As to `C[C@H]1NCc2cc(-c3ccc4c(=O)c(C(=O)O)cn(C5CC5)c4c3OC(F)F)ccc21`, the result in test [1] and in test [2] was Active.

On to `CC/C=C(\C(=O)N[C@@H]1C(=O)N2C(C(=O)O)=C(COC(N)=O)CS[C@H]12)c1csc(N)n1`, for which the result in test [1] and in test [2] was Active.

Take `CC(NC(=O)C(C)NC(=O)CCCCCN)C(=O)O` (stereo unspecified): the outcome in test [1] and in test [2] was inactive.

With `N[C@@H](C(=O)N[C@@H]1C(=O)N2C(C(=O)O)=C(Cl)CS[C@H]12)c1ccccc1`, the outcome in test [1] and in test [2] was Active.

In the case of `CCn1c2ccccc2c2cc(/C=C3\S/C(=N\c4ccccc4)N(C(C(=O)O)C(C)C)C3=O)ccc21` (stereo unspecified), the result in test [1] and in test [2] was inactive.

For the molecule `Nc1nc(/C(=N/O)C(=O)N[C@@H]2C(=O)N3C(C(=O)O)=C(/C=C4\CCN([C@@H]5CCNC5)C4=O)CS[C@H]23)ns1`, the result in test [1] and in test [2] was Active.

As for `COCC1=C(C(=O)O)N2C(=O)[C@@H](NC(=O)/C(=N\OC)c3csc(N)n3)[C@H]2SC1`, the result in test [1] and in test [2] was Active.

In the case of `NCCSCc1cnccc1SC1=C(C(=O)O)N2C(=O)[C@@H](NC(=O)/C(=N\O)c3nc(N)sc3Cl)[C@H]2SC1`, the result in test [1] and in test [2] was Active.

As for `CCn1c2ccccc2c2cc(/C=C3\S/C(=N\c4ccccc4)N(C(C(=O)O)c4ccccc4)C3=O)ccc21` (stereo unspecified), the outcome in test [1] and in test [2] was inactive.

For `C[C@@H](O)[C@H]1C(=O)N2C(C(=O)O)=C(SCCNC=N)C[C@H]12`, the result in test [1] and in test [2] was Active.

Turning to `Nc1cc(SCSC2=C(C(=O)O)N3C(=O)[C@@H](NC(=O)/C(=N/O)c4nc(N)sc4Cl)[C@H]3SC2)nc(N)n1`, the outcome in test [1] and in test [2] was Active.

In the case of `CCO/N=C(\C(=O)N[C@@H]1C(=O)N2C(C(=O)[O-])=C(C[n+]3cccc4c3ncn4CCCNC)CS[C@H]12)c1nsc(N)n1`, the outcome in test [1] and in test [2] was Active.

As to `C[C@@H](O)[C@H]1C(=O)N2C(C(=O)[O-])=C(SC3Cn4cnc[n+]4C3)[C@H](C)[C@H]12` (stereo partly specified), the result in test [1] and in test [2] was Active.

As to `CO/N=C(\C(=O)N[C@@H]1C(=O)N2C(C(=O)OCOC(=O)C(C)(C)C)=C(/C=C\c3scnc3C)CS[C@H]12)c1csc(N)n1`, the result in test [1] and in test [2] was Active.

In the case of `CO[C@H]1CCC[C@H]2C1=C(C(=O)O)N1C(=O)[C@H]([C@@H](C)O)[C@@H]21`, the outcome in test [1] and in test [2] was Active.

With `C[C@@H](O)[C@H]1C(=O)N2C(C(=O)O)=C(S[C@@H]3CN[C@H](C(=O)N(C)C)C3)[C@H](C)[C@H]12`, the result in test [1] and in test [2] was Active.

With `O=C(COc1ccccc1)N[C@H]1CON([C@@]2(C(=O)O)CCC(=O)O2)C1=O`, the outcome in test [1] and in test [2] was Active.

Consider `CC(=O)NC1CON(C2(C(=O)O)CCC(=O)O2)C1=O` (stereo unspecified), for which the result in test [1] and in test [2] was Active.

Take `CO/N=C(\C(=O)N[C@@H]1C(=O)N2C(C(=O)O)=C(COC(C)=O)CS[C@H]12)c1csc(N)n1`: the result in test [1] and in test [2] was Active.

On to `O=C(Cc1cccs1)N[C@@H]1C(=O)N2C(C(=O)O)=C(/C=C/c3ccc([N+](=O)[O-])cc3[N+](=O)[O-])CS[C@H]12`, for which the outcome in test [1] and in test [2] was Active.

With `C[C@@H](O)[C@H]1C(=O)N2C(C(=O)O)=C([C@H]3CCCO3)S[C@H]12`, the result in test [1] and in test [2] was Active.

Turning to `CC1(C)S[C@@H]2[C@H](NC(=O)[C@H](N)c3ccc(O)cc3)C(=O)N2[C@H]1C(=O)O`, the result in test [1] and in test [2] was Active.

`C[C@@H](NC(=O)c1ccccc1)C(=O)SCC(=O)O`: the result in test [1] and in test [2] was Active.

`CCO/N=C(\C(=O)NC1C(=O)N2C(C(=O)[O-])=CC(/C=C/Sc3cc[n+](C)cc3)SC12)c1nsc(N)n1` (stereo unspecified): the outcome in test [1] and in test [2] was Active.

In the case of `CC1(C)S[C@@H]2[C@H](NC(=O)[C@H](N)c3ccccc3)C(=O)N2[C@H]1C(=O)O`, the outcome in test [1] and in test [2] was Active.

With `CC(=O)OCC1=C(C(=O)O)N2C(=O)[C@@H](NC(=O)Cc3cccs3)[C@H]2SC1`, the result in test [1] and in test [2] was Active.

`CCn1c2ccccc2c2cc(/C=C3\S/C(=N\C(Cc4ccccc4)C(=O)O)N(c4ccccc4)C3=O)ccc21` (stereo unspecified): the result in test [1] and in test [2] was inactive.

With `CC=CC1=C(C(=O)O)N2C(=O)[C@@H](NC(=O)[C@H](N)c3ccc(O)cc3)[C@H]2SC1`, the outcome in test [1] and in test [2] was Active.

For `CO/N=C(\C(=O)N[C@@H]1C(=O)N2C(C(=O)O)=C(CSc3nc(=O)c(O)nn3C)CS[C@H]12)c1csc(N)n1`, the result in test [1] and in test [2] was Active.

In the case of `O=C(O)c1cc(-c2ccc(/C=C3\S/C(=N\c4ccccc4)N(c4ccccc4)C3=O)o2)ccc1Cl`, the outcome in test [1] and in test [2] was inactive.

Turning to `CC(=N)N1CC[C@H](SC2=C(C(=O)O)N3C(=O)[C@H]([C@@H](C)O)[C@H]3C2)C1`, the outcome in test [1] and in test [2] was Active.

As to `C[C@H]1COc2c(N3CCN(C)CC3)c(F)cc3c(=O)c(C(=O)O)cn1c23`, the outcome in test [1] and in test [2] was Active.

In the case of `CO/N=C(\C(=O)N[C@@H]1C(=O)N2C(C(=O)O)=C(COC(N)=O)CS[C@H]12)c1ccco1`, the outcome in test [1] and in test [2] was Active.

As to `CCC1C(=O)N2CC1CC(OC)=C2C(=O)O` (stereo unspecified), the outcome in test [1] and in test [2] was Active.

As for `N[C@@H](C(=O)N[C@@H]1C(=O)N2C(C(=O)O)=C(Cl)CC[C@H]12)c1ccccc1`, the outcome in test [1] and in test [2] was Active.

Turning to `COc1c(N2CCNC(C)C2)c(F)cc2c(=O)c(C(=O)O)cn(C3CC3)c12` (stereo unspecified), the result in test [1] and in test [2] was Active.

In the case of `C=CC1=C(C(=O)O)N2C(=O)[C@@H](NC(=O)/C(=N\O)c3csc(N)n3)[C@H]2SC1`, the result in test [1] and in test [2] was Active.

`CC(=O)C[n+]1ccc(SCC2=C(C(=O)[O-])N3C(=O)[C@@H](NC(=O)/C(=N/OC4CCCC4)c4csc(N)n4)[C@H]3SC2)cc1`: the outcome in test [1] and in test [2] was Active.

For the origin of these results see ChEMBL document CHEMBL1155224, “Discovery of new inhibitors of resistant Streptococcus pneumoniae penicillin binding protein (PBP) 2x by structure-based virtual screening” (J Med Chem, 2009).
